Where two headings read alike, the source gives them in different places.
Experiments:
[1] = Experiment 7: two-week intermediate storage in the fridge; format: in vitro ADME, human; settings: EDTA plasma, 2 weeks at −20°C before −80°C; six Aβ assays
[2] = cited from earlier work; for time from which levels in whole blood at RT started declining: different assays than used in this study
[3] = Experiment 8: aliquot freeze-thawing; format: in vitro ADME, human; settings: EDTA plasma; for impact of sample freeze–thawing (up to four cycles) on values: six Aβ assays
In short: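 Human EDTA plasma subjected to repeated freeze–thaw was compared with reference aliquots (centrifuged 1800 × g at room temperature after 30 min standing at room temperature, aliquoted immediately, stored at −80°C). Each value was normalized to its reference as %recovery, and the group median per condition was taken. A median change >10% was deemed relevant. GFAP was measured with the pre-commercial Simoa Neurology 4-Plex E kit.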

[4] = cited from earlier work
[5] = cited from earlier work; remark: listed apart in the source
[6] = format: in vitro ADME, human; settings: EDTA whole blood, Simoa N3PA

Aβ40: endogenous amyloid beta 40 peptide measured in blood as Alzheimer's disease biomarker
decrease of values after two‐week intermittent storage at −20°C [1]: did not | time from which levels in whole blood at RT started declining ([2]; ref 33): 1 h | time from which levels in whole blood at RT started declining ([2]; ref 36): 48 h | impact of sample freeze–thawing (up to four cycles) on values [3]: did not impact | time from which levels in separated plasma decline at RT [4]: 8 h

Aβ42: endogenous amyloid beta 42 peptide measured in blood as Alzheimer's disease biomarker
decrease of values after two‐week intermittent storage at −20°C [1]: did not | time from which levels in whole blood at RT started declining ([2]; ref 33): 1 h | time from which levels in whole blood at RT started declining ([2]; ref 36): 6 h | impact of sample freeze–thawing (up to four cycles) on values [3]: did not impact | time from which levels in separated plasma decline at RT [4]: 6 h

glial fibrillary acidic protein [GFAP]
median recovery after four additional freeze–thaw cycles, other biomarkers ([3]; GFAP by Simoa N4PE): 113% | change at the second freeze–thaw cycle ([3]; Simoa N4PE): no change | plasma levels at freeze–thaw cycle 4 [5]: remained stable

total tau [t‐tau]
median recovery, tubes held at RT for 3 hours pending centrifugation ([6]; 3 hours): 83% | median recovery, tubes held at RT for 24 hours pending centrifugation ([6]; 24 hours): 49% | time for which t‐tau was stable prior to centrifugation ([2]; other t‐tau assays): up to 6 hours

Source: paper PMC9148379 (Alzheimer's & Dementia, 2021)
